Activity calls are given as the source filed them. The calls are words filed in the database; no cut-off is given here.

Consider one compound from ChEMBL document CHEMBL5705902, “Role of G Protein-Coupled Receptor Kinases 2 and 3 in μ-Opioid Receptor Desensitization and Internalization” (Mol Pharmacol, 2015).

The target of assay [1] is Mu-type opioid receptor (Rattus norvegicus) (UniProt P33535). Briefly: Inhibition of MOPr desensitization in wistar rat LC neuron cells assessed as Met-Enk response at 3 uM incubated for 15 mins relative to control.
Target sequence in this assay (P33535 whole entry, the tested form may be a part): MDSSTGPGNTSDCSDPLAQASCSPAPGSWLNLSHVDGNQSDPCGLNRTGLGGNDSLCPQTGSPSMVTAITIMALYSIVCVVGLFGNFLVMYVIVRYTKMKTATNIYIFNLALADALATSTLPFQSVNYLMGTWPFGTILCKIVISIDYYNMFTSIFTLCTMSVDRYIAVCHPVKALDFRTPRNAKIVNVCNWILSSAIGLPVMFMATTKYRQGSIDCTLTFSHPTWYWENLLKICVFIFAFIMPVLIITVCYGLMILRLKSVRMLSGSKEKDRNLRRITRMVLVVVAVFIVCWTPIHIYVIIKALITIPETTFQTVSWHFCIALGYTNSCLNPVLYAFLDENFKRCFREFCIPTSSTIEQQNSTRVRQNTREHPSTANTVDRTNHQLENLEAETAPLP
In assay [2] the target is cAMP-dependent protein kinase (PKA) (Homo sapiens) (UniProt P22694+P17612+P22612). Briefly: Inhibition of PKA (unknown origin) at 1 uM in presence of 32ATP relative to control. The class given is protein assay. An outline of the steps: (§1)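 Express screen of 52 purified human kinases run as a radioactive filter-binding assay with 32ATP, at 1 μM inhibitor. ATP was at or below each kinase's calculated Km. Activity is given as percent of the activity without inhibitor. Run in duplicate; mean with S.D.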

Assay [3] addresses Mitogen-activated protein kinase 1 (Homo sapiens) (UniProt P28482). Briefly: Inhibition of human ERK2 assessed as remaining activity at 1 uM in presence of 32ATP relative to control. The procedure, abridged:
(§2)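 Express panel of 52 purified human kinases run in vitro. Kinase activity was measured directly by a radioactive filter-binding assay with ³²ATP, at ATP levels at or below each kinase's calculated Km for ATP. The compound was tested at 1 μM. Each assay was run in duplicate, and activity is given as the mean percentage (with S.D.) of activity without inhibitor.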

Assay [4] addresses Casein kinase 2 (Homo sapiens) (UniProt P67870+P68400+P19784+Q8NEV1). Briefly: Inhibition of human CK2 assessed as remaining activity at 1 uM in presence of 32ATP relative to control. It counts as protein assay. An outline of the steps:
as §1

Assay [5] addresses Mu-type opioid receptor (Mus musculus) (UniProt P42866). Briefly: Inhibition of MOPr desensitization in C57BL/6J mouse LC neuron cells assessed as reduction in the Met-Enk induced desensitization at 3 uM incubated for 15 mins before.
For assay [6], the target named is Mu-type opioid receptor (Rattus norvegicus) (UniProt P33535). Briefly: Inhibition of HA-tagged rat MOPr stably expressing in HEK293 cells assessed as increase in DAMGO-induced ERK1/2 phosphorylation level at 3 to 30 uM preincubated for 30 mins by westernblot analysis. It counts as functional, cell-based. The note with it: dose 3-30 µM. An outline of the steps:
(§3)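 HEK 293 cells stably expressing HA-tagged rat MOPr were grown to 90% confluence and serum-starved 24 h. Inhibitor was added for 30 min, then DAMGO 10 μM for 5 min. pERK1/2 was measured by Western blot with ECL detection. Densitometry was done in duplicate, normalized to total ERK1/2 and expressed as % of maximal DAMGO response; n = 4.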
Target sequence in this assay (P33535 whole entry, the tested form may be a part): as above

In assay [7] the target is Tyrosine-protein kinase SYK (Homo sapiens) (UniProt P43405). Briefly: Inhibition of human SYK assessed as remaining activity at 1 uM in presence of 32ATP relative to control. The procedure, abridged: as §2
The target of assay [8] is Mu-type opioid receptor (Rattus norvegicus) (UniProt P33535). Briefly: Inhibition of HA-tagged rat MOPr stably expressing in HEK293 cells assessed as increase in ERK1/2 phosphorylation level at 30 uM preincubated for 30 mins by westernblot analysis. The class given is functional, cell-based. The procedure, abridged: as §3
Target sequence in this assay (P33535 whole entry, the tested form may be a part): as above
For assay [9] the target is unchanged. Briefly: Inhibition of HA-tagged rat MOPr in HEK293 cells assessed as prevention in DAMGO induced MOPr phosphorylation at Thr370 level at 30 uM preincubated for 30 mins by western blot analysis. It counts as functional, cell-based. Background: A western blot detects proteins with antibodies after separation by electrophoresis.
Target sequence in this assay (P33535 whole entry, the tested form may be a part): as above
Assay [10] shares this target. Briefly: Inhibition of HA-tagged rat MOPr in HEK293 cells assessed as DAMGO induced MOPr phosphorylation at Ser375 level at 3 uM preincubated for 30 mins by western blot analysis. The class given is functional, cell-based. The procedure, abridged:
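Serum-starved HEK 293 cells stably expressing HA-rat MOPr were pretreated with inhibitor for 30 min, then DAMGO 10 μM for 5 min. Receptor was enriched on WGA-agarose overnight at 4°C and blotted for pSer375. Densitometry was done in duplicate and normalized to total HA-MOPr; n = 3.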
Target sequence in this assay (P33535 whole entry, the tested form may be a part): as above

The target is the same in assay [11]. Briefly: Inhibition of MOPr desensitization in wistar rat LC neuron cells assessed as reduction in the DAMGO induced desensitization at 30 uM incubated for 15 mins before in the presence of GF109203X. It counts as functional, cell-based.
Target sequence in this assay (P33535 whole entry, the tested form may be a part): as above
The target is the same in assay [12]. Briefly: Inhibition of MOPr desensitization in wistar rat LC neuron cells assessed as reduction in the Met-Enk induced desensitization at 30 uM incubated for 15 mins before relative to control. The class given is functional, cell-based. An outline of the steps: (§4)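 Whole-cell patch clamp of GIRK currents in locus coeruleus slices from male Wistar rats (5–8 weeks). Inhibitor was given at least 15 min before and during the agonist, all drugs by superfusion. Percent desensitization was taken over 10 min of opioid agonist application. Met-Enk n = 5, endomorphin-2 n = 6; ANOVA.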

The target of assay [13] is Insulin-like growth factor 1 receptor (Homo sapiens) (UniProt P08069). Briefly: Inhibition of human IGF1R assessed as remaining activity at 1 uM in presence of 32ATP relative to control. An outline of the steps: as §2
Assay [14] addresses Ribosomal protein S6 kinase alpha-5 (Homo sapiens) (UniProt O75582). Briefly: Inhibition of human MSK1 assessed as remaining activity at 1 uM in presence of 32ATP relative to control. The procedure, abridged:
as §2

The target in assay [15] is Serine/threonine-protein kinase D1 (Homo sapiens) (UniProt Q15139). Briefly: Inhibition of human PKD1 assessed as remaining activity at 1 uM in presence of 32ATP relative to control. The procedure, abridged:
as §2

For assay [16], the target named is Mu-type opioid receptor (Rattus norvegicus) (UniProt P33535). Briefly: Inhibition of MOPr desensitization (unknown origin) assessed as drop in maximum morphine response at 30 uM incubated for 15 mins relative to control.
Target sequence in this assay (P33535 whole entry, looked up, the tested form may be a part): as the sequence (P33535 whole entry, the tested form may be a part) above
Assay [17] has as its target Ephrin type-A receptor 2 (Homo sapiens) (UniProt P29317). Briefly: Inhibition of human EPHA2 assessed as remaining activity at 1 uM in presence of 32ATP relative to control. The procedure, abridged:
as §2

Assay [18] addresses Serine/threonine-protein kinase Sgk1 (Homo sapiens) (UniProt O00141). Briefly: Inhibition of human SGK1 assessed as remaining activity at 1 uM in presence of 32ATP relative to control. An outline of the steps: as §2
Assay [19] has as its target Mu-type opioid receptor (Homo sapiens) (UniProt P35372). Briefly: Inhibition of HA-tagged MOPr (unknown origin) stably expressed in human U2OS cells assessed as reduction in DAMGO induced large recruitment of arrestin-3 translocation at 30 uM preincubated for 30 mins by DiscoveRx PathHunter assay. It counts as functional, cell-based. The procedure, abridged:
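PathHunter U2OS cells stably express tagged human MOPr and tagged arrestin-3. Recruitment reconstitutes β-galactosidase, read by luminescence. DAMGO 10 μM was applied for 90 min, with inhibitor (30 μM) added 30 min before; n = 3.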

In assay [20] the target is Calcium/calmodulin-dependent protein kinase type 1 (Homo sapiens) (UniProt Q14012). Briefly: Inhibition of human CAMK1 assessed as remaining activity at 1 uM in presence of 32ATP relative to control. An outline of the steps:
as §1

In assay [21] the target is Mu-type opioid receptor (Rattus norvegicus) (UniProt P33535). Briefly: Inhibition of MOPr desensitization in wistar rat LC neuron cells assessed as reduction in the DAMGO induced desensitization at 3 to 100 uM incubated for 15 mins before. The class given is functional, cell-based. The note with it: dose 3-100 µM. An outline of the steps: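 Rat LC neurons (Wistar, 5–8 weeks) were recorded by whole-cell patch clamp. DAMGO 10 μM was superfused for 12 min to desensitize, then the maximal morphine 30 μM response was measured at plateau. Inhibitor was superfused beforehand; n = 4; ANOVA.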

Assay [22] shares this target. Briefly: Inhibition of MOPr desensitization in wistar rat LC neuron cells assessed as reduction in the Met-Enk induced desensitization incubated for 15 mins before. The note with it: dose 3-30 µM. The class given is functional, cell-based. An outline of the steps: as §4

Chain of Ribosomal protein S6 kinase alpha-5 (Homo sapiens) (O75582 whole entry, looked up): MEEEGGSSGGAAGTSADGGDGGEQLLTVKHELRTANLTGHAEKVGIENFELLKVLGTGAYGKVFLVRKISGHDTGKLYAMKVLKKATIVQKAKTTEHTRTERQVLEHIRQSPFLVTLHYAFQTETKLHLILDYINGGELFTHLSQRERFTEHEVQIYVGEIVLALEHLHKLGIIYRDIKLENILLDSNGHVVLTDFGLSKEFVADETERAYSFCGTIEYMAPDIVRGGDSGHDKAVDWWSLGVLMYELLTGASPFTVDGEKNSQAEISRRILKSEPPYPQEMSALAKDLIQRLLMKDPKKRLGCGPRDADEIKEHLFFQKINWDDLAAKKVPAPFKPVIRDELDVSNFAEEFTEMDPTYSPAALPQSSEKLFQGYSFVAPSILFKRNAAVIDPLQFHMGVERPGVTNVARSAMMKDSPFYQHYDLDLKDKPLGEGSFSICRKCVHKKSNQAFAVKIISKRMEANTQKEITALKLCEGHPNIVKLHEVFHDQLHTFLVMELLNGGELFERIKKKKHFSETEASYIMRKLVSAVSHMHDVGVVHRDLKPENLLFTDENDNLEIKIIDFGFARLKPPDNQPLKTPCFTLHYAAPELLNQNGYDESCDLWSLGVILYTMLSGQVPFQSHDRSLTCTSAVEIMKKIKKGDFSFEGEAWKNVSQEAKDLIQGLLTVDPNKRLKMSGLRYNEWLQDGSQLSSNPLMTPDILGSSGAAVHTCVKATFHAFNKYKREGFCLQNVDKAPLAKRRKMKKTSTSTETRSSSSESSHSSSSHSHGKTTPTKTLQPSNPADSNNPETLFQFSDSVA
Chain of Mitogen-activated protein kinase 1 (Homo sapiens) (P28482 whole entry): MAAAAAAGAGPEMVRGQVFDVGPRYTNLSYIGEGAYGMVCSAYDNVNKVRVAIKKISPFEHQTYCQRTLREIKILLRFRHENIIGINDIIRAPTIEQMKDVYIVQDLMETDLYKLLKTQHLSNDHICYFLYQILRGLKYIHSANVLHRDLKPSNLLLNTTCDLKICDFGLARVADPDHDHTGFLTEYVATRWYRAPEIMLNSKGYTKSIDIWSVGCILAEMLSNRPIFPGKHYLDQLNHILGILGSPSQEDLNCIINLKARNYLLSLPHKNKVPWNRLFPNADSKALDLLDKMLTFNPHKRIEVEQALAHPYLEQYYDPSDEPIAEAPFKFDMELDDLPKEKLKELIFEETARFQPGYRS
Chain of Serine/threonine-protein kinase Sgk1 (Homo sapiens) (O00141 whole entry): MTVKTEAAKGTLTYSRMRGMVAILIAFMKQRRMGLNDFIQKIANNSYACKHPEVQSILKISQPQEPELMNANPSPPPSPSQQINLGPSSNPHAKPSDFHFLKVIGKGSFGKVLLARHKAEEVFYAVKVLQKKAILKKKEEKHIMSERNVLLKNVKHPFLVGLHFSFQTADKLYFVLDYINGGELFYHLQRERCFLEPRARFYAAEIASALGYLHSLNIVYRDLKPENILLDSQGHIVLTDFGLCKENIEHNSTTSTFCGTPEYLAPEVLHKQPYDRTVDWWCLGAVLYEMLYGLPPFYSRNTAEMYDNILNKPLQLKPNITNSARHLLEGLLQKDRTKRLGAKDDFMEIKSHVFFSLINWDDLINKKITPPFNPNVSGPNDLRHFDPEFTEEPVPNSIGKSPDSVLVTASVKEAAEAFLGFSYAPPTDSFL
Chain of Ephrin type-A receptor 2 (Homo sapiens) (P29317 whole entry): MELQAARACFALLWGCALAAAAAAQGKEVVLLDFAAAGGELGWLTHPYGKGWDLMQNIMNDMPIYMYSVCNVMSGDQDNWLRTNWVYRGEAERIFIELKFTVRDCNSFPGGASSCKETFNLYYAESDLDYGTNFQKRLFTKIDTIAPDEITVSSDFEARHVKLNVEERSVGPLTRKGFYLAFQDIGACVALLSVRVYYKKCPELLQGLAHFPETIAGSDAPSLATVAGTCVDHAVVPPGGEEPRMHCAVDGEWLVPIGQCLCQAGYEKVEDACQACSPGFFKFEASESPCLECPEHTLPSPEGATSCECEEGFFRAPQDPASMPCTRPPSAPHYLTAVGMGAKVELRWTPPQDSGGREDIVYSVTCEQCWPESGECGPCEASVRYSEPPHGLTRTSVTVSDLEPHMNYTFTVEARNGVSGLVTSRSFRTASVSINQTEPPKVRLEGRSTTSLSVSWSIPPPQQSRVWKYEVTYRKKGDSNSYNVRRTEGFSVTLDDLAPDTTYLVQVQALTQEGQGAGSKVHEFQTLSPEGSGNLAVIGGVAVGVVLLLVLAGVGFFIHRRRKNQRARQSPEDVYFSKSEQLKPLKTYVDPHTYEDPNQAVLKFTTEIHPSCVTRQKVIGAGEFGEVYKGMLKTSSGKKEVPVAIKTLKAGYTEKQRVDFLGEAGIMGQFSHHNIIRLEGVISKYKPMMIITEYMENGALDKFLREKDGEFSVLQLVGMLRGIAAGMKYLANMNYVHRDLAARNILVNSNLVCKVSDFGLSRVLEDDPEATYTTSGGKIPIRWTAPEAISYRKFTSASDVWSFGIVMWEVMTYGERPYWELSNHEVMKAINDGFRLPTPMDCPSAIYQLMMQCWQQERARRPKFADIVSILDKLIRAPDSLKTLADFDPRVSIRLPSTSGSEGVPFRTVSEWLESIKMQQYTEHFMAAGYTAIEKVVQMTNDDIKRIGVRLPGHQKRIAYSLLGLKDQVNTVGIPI
Chain of Mu-type opioid receptor (Homo sapiens) (P35372 whole entry): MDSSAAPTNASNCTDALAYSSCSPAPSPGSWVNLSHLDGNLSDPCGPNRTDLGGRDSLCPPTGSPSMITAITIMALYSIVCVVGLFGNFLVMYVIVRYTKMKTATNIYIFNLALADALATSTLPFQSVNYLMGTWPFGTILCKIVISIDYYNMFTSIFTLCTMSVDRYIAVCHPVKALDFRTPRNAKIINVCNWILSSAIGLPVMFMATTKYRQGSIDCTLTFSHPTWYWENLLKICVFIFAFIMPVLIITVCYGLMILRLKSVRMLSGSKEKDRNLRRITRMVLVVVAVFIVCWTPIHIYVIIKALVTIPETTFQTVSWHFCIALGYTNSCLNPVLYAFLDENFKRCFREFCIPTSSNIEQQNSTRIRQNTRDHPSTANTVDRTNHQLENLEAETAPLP
Chain of Calcium/calmodulin-dependent protein kinase type 1 (Homo sapiens) (Q14012 whole entry, looked up): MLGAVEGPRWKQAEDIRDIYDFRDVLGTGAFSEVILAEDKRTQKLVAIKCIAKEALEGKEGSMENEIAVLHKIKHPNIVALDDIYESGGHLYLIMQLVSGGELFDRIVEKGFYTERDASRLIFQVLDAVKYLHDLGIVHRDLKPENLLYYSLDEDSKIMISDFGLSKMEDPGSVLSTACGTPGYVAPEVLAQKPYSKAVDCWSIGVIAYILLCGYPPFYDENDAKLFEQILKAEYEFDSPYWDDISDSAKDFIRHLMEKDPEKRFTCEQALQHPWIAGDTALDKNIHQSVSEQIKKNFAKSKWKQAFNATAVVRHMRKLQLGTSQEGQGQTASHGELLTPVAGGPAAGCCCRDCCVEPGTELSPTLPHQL
Chain of Mu-type opioid receptor (Mus musculus) (P42866 whole entry): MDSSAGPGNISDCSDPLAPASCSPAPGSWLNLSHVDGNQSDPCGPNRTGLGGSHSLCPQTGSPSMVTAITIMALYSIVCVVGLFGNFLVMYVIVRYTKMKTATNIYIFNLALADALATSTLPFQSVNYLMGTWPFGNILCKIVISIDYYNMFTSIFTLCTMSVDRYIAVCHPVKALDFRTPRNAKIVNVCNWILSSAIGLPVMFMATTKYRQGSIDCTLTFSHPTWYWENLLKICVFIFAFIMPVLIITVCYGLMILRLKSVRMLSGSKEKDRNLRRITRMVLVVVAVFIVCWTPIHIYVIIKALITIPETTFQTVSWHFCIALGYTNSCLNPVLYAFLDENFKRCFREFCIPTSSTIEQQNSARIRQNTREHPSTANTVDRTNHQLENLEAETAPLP

Consider `Cn1c(CNc2cccc(C(=O)NCc3ccccc3C(F)(F)F)c2)nnc1-c1ccncc1`, for which the Met-Enk (600 nM) response, % of initial in assay [1] turned out to be 94%. Besides, the inhibition in assay [2] was < 20%; in [16], 44%; in assay [22], “Dose-Dependent Effect”. Moreover, the Activity came out at 81% in assay [3]; 106% in [4]; 103% in assay [7]; 103% in [13]; 10% in [14]; 65% in [15]. The Activity stood at 85% in [17], 31% in [18] and 101% in [20]. Also, the inhibition entry in [5], in assay [8], in [9], in [10], in [19] and in [21] was “Active” in each case. Besides, the inhibition result in assay [6] and in assay [11] was “inactive” in each case. Besides, in [12], the desensitization was 15%.

As usually defined, the inhibition is how much of the control response was suppressed.
